The source made the active and inactive calls. The rule behind the calls is not given here.

In data set [1] the test system is Brain. Kind of data set: Tmax in rat brain assessed as 9H-fluoren-9-ol at 116 mg/kg, ip. Type of data set: ADME, organism-based. On the set-up: dose 116 mg/kg, route intraperitoneal. Conditions: in vivo. The method, boiled down: (§1)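 Rats received the parent compound at 116 mg/kg ip in 0.5% methylcellulose/0.2% Tween 80. The metabolite was measured in plasma and brain over time. Cmax is given in ng/g, Tmax in h, and AUC0-t in ng h/g. Values are mean ± SEM, n = 3.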

Data set [2] deals with Plasma. As to the kind of experiment: Tmax in rat plasma assessed as 9H-fluoren-9-ol at 116 mg/kg, ip. Type of data set: ADME, organism-based. On the set-up: dose 116 mg/kg, route intraperitoneal. Conditions: in vivo. The method, boiled down: as §1
In data set [3] the target is Sodium-dependent dopamine transporter (Rattus norvegicus, UniProt P23977). Kind of data set: Displacement of 3H-WIN-35428 from DAT in rat striata after 120 mins.
Chain of Sodium-dependent dopamine transporter (P23977 whole entry): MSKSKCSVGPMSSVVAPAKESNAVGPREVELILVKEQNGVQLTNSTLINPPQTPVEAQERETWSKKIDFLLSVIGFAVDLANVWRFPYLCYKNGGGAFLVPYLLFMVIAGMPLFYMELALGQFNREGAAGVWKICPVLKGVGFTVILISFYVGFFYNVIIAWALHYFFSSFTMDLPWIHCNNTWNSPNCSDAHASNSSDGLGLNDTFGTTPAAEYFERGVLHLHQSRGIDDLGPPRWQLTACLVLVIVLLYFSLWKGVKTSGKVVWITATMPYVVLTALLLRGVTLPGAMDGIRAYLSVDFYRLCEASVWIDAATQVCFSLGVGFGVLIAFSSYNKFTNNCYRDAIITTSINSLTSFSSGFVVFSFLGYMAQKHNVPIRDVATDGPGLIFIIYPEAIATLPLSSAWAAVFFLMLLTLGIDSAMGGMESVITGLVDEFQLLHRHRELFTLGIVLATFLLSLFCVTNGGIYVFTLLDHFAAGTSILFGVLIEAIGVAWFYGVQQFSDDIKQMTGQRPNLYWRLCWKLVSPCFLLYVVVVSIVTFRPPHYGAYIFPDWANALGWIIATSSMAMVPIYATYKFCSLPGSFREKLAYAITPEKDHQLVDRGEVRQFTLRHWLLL
Data set [4] has as its system Brain. As to the kind of experiment: AUC (0 to t) in rat brain assessed as 9H-fluoren-9-ol at 116 mg/kg, ip. It counts as ADME, organism-based. Set-up: dose 116 mg/kg, route intraperitoneal. Conditions: in vivo. The method, boiled down:
as §1

The test system of data set [5] is Rattus norvegicus. Kind of data set: Wake promoting activity in rat assessed as total time awake at 100 mg/kg, ip over a period of 3 hrs after dosing. Type of data set: functional. To be noted: route intraperitoneal.
Data set [6] relates to Plasma. As to the kind of experiment: AUC (0 to t) in rat plasma assessed as 9H-fluoren-9-ol at 116 mg/kg, ip. To be noted: in vivo. Set-up: dose 116 mg/kg, route intraperitoneal. Type of data set: ADME, organism-based. The method, boiled down:
as §1

The subject of data set [7] is Plasma. As to the kind of experiment: Cmax in rat plasma assessed as 9H-fluoren-9-ol at 116 mg/kg, ip. On the set-up: dose 116 mg/kg, route intraperitoneal. To be noted: in vivo. It counts as ADME, organism-based. The method, boiled down:
as §1

For data set [8], the system named is Brain. Kind of data set: Cmax in rat brain assessed as 9H-fluoren-9-ol at 116 mg/kg, ip. Conditions: in vivo. It counts as ADME, organism-based. Set-up: dose 116 mg/kg, route intraperitoneal. The method, boiled down:
as §1

In data set [9] the test system is Plasma. Kind of data set: Tmax in rat plasma assessed as 9H-fluoren-9-one at 116 mg/kg, ip. Type of data set: ADME, organism-based. Set-up: dose 116 mg/kg, route intraperitoneal. To be noted: in vivo. The method, boiled down:
as §1

Data set [10] concerns Plasma. Kind of data set: AUC (0 to t) in rat plasma assessed as 9H-fluoren-9-one at 116 mg/kg, ip. Type of data set: ADME, organism-based. On the set-up: dose 116 mg/kg, route intraperitoneal. Conditions: in vivo. The method, boiled down: as §1
For data set [11], the system named is Brain. As to the kind of experiment: Cmax in rat brain assessed as 9H-fluoren-9-one at 116 mg/kg, ip. It counts as ADME, organism-based. On the set-up: dose 116 mg/kg, route intraperitoneal. Conditions: in vivo. The method, boiled down: as §1
The subject of data set [12] is Brain. Kind of data set: Tmax in rat brain assessed as 9H-fluoren-9-one at 116 mg/kg, ip. Type of data set: ADME, organism-based. Set-up: dose 116 mg/kg, route intraperitoneal. Conditions: in vivo. The method, boiled down: as §1
In data set [13] the test system is Plasma. Kind of data set: Cmax in rat plasma assessed as 9H-fluoren-9-one at 116 mg/kg, ip. Type of data set: ADME, organism-based. On the set-up: dose 116 mg/kg, route intraperitoneal. To be noted: in vivo. The method, boiled down:
as §1

The test system of data set [14] is Brain. Kind of data set: AUC (0 to t) in rat brain assessed as 9H-fluoren-9-one at 116 mg/kg, ip. Type of data set: ADME, organism-based. On the set-up: dose 116 mg/kg, route intraperitoneal. To be noted: in vivo. The method, boiled down:
as §1

The next data set addresses Cytochrome P450 2C19 (Homo sapiens, UniProt P33261). Kind of data set: Inhibition of CYP2C19. It counts as ADME.
The species named for a further data set is Canis familiaris. As to the kind of experiment: Wake promoting activity in dog. It counts as functional, organism-based. Conditions: Canis lupus familiaris.
The next data set concerns the target CYP2C19 (Homo sapiens, UniProt P33261). Kind of data set: Inhibition of CYP2C19 at 10 uM. Type of data set: ADME.
Data set [15] deals with Rattus norvegicus. Kind of data set: Wake promoting activity in rat assessed as total time awake at 30 mg/kg, ip over a period of 3 hrs after dosing. Type of data set: functional. Conditions: route intraperitoneal.
In data set [16] the test system is Brain. As to the kind of experiment: AUC (0 to t) in rat brain at 116 mg/kg, ip. On the set-up: dose 116 mg/kg, route intraperitoneal. It counts as ADME, organism-based. To be noted: in vivo.
The nature of data set [17]: Cmax in rat plasma at 116 mg/kg, ip. It counts as ADME, organism-based. Set-up: dose 116 mg/kg, route intraperitoneal.
A short description of data set [18]: Tmax in rat brain at 116 mg/kg, ip. It counts as ADME, organism-based. Set-up: dose 116 mg/kg, route intraperitoneal.
The nature of data set [19]: Cmax in rat brain at 116 mg/kg, ip. Type of data set: ADME, organism-based. Set-up: dose 116 mg/kg, route intraperitoneal.
A short description of data set [20]: Tmax in rat plasma at 116 mg/kg, ip. On the set-up: dose 116 mg/kg, route intraperitoneal. Type of data set: ADME, organism-based.
For data set [21], the system named is Plasma. As to the kind of experiment: AUC (0 to t) in rat plasma at 116 mg/kg, ip. Type of data set: ADME, organism-based. Set-up: dose 116 mg/kg, route intraperitoneal. To be noted: in vivo.
The next data set concerns the target Cytochrome P450 2D6 (Homo sapiens, UniProt P10635). As to the kind of experiment: Inhibition of CYP2D6. It counts as ADME.
In data set [22] the test system is Plasma. As to the kind of experiment: Plasma concentration in human at efficacious dose. Type of data set: ADME, cell-free.
A further data set addresses Cytochrome P450 3A4 (Homo sapiens, UniProt P08684). Kind of data set: Inhibition of CYP3A4. It counts as ADME.

Chain of Cytochrome P450 2C19 (P33261 whole entry): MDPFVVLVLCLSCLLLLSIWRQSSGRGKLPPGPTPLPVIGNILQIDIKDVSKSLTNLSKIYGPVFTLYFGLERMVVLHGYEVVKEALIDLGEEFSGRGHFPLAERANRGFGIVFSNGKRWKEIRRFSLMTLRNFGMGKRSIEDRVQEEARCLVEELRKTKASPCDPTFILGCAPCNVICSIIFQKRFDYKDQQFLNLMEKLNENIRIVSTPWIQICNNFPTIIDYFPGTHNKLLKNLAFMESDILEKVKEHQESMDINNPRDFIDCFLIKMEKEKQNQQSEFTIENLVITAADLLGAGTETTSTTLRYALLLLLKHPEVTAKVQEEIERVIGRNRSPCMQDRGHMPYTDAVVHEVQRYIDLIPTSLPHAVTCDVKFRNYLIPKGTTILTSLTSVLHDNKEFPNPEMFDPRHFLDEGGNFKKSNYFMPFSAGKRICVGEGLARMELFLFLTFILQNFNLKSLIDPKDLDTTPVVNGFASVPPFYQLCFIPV
Chain of CYP2C19 (P33261 whole entry): as above
Chain of Cytochrome P450 2D6 (P10635 whole entry): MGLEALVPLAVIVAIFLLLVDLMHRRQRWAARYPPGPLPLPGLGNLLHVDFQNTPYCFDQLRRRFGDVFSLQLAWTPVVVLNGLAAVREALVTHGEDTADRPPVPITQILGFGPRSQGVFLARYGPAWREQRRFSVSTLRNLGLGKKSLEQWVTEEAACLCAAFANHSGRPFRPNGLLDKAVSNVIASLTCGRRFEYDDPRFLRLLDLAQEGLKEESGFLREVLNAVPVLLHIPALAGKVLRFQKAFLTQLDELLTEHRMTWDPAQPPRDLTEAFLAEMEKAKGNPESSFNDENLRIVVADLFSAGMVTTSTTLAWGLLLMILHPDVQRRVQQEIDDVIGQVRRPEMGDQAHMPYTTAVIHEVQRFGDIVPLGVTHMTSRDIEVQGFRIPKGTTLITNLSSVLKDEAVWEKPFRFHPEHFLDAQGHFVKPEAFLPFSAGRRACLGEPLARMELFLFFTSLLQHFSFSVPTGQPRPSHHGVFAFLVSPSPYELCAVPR
Chain of Cytochrome P450 3A4 (P08684 whole entry): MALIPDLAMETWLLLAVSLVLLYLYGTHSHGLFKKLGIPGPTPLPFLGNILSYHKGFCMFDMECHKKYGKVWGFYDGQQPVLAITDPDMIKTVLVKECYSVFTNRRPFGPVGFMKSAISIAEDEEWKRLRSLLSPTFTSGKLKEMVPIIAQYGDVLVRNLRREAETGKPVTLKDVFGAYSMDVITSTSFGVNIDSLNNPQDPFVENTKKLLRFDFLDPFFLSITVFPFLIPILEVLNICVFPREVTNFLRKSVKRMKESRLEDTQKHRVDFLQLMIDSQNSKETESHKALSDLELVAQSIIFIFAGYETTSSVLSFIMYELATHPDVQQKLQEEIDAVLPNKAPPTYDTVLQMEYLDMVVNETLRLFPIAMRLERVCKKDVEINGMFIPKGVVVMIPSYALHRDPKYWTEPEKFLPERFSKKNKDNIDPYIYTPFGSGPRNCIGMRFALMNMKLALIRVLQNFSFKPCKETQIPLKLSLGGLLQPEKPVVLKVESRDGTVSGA

By Tmax is commonly meant the time from dosing to the highest level. A word on the IC50: it is the midpoint of a concentration-inhibition curve. For orientation: Cmax means the highest concentration seen after dosing. For the compound `OC1c2ccccc2-c2ccccc21`, the Tmax in the data set with Brain [1] is 48 min; with Plasma [2], 120 min. The compound also had a half-inhibitory concentration (IC50) in data set [3] of 9 µM. The AUCt is 11639 ng·h/g with Brain [4] and 1081 ng·h/g in the data set on Plasma [6]. Further, the Time with Rattus norvegicus [5] was found to be 163 min. Also, the Cmax was 263 ng/g in the data set on Plasma [7] and 4384 ng/g in the data set on Brain [8].

On to `O=C1c2ccccc2-c2ccccc21`, for which the Tmax with Plasma [9] was determined as 72 min; in the data set on Brain [12], 48 min. Also, the AUCt with Plasma [10] amounted to 939 ng·h/g; with Brain [14], 2349 ng·h/g. Also, the Cmax is 971 ng/g in the data set on Brain [11] and 255 ng/g in the data set with Plasma [13].

Regarding `C[C@H](NC(=O)C[S+]([O-])C1c2ccccc2-c2ccccc21)C(N)=O` (mixture of isomers), the half-maximal inhibitory concentration (IC50) (against Cytochrome P450 2C19; in [3]) was above 100 µM each time. The result in the data set filed under Canis familiaris was inactive. The Time in the data set on Rattus norvegicus [5] came out at 151 min.

For `NC(=O)[C@H](CO)NC(=O)C[S+]([O-])C1c2ccccc2-c2ccccc21` (mixture of isomers), the concentration for half-maximal inhibition (IC50) (against Cytochrome P450 2C19; in [3]) was above 100 µM each time. Besides, the result in the data set listed under Canis familiaris was inactive. Also, the Time with Rattus norvegicus [5] worked out at 136 min.

Take `NC(=O)[C@@H]1CCCN1C(=O)C[S+]([O-])C1c2ccccc2-c2ccccc21` (mixture of isomers): the half-inhibitory concentration (IC50) (against Cytochrome P450 2C19; in data set [3]) was above 100 µM throughout. Moreover, the outcome in the data set listed under Canis familiaris was inactive. Further, in the data set with Rattus norvegicus [5], the Time is 169 min.

Regarding `NC(=O)C[S+]([O-])C1c2ccccc2-c2ccccc21` (racemic), the IC50 (at Cytochrome P450 2C19; in [3]) was above 100 µM throughout. Also, the outcome in the data set listed under Canis familiaris was inactive. The Time with Rattus norvegicus [5] turned out to be 116 min.

The term inhibition denotes the relative decrease from the control value, in per cent. Read a high inhibition as a response far below the control. As to `CC1([S+]([O-])CC(N)=O)c2ccccc2-c2ccccc21` (racemic), at CYP2C19, the inhibition at 10 µM was determined as 26%. The IC50 in data set [3] is above 100 µM. Moreover, the Time in the data set with Rattus norvegicus [5] is recorded as 71 min.

On to `CNC(=O)C[S+]([O-])C1c2ccccc2-c2ccccc21` (racemic), for which the inhibition at 10 µM against CYP2C19 is 48%. For the same compound, the IC50 in data set [3] was above 100 µM. In addition, the outcome in the data set listed under Canis familiaris was inactive. In addition, in the data set with Rattus norvegicus [5], the Time turned out to be 83 min.

Take `O=C(C[S+]([O-])C1c2ccccc2-c2ccccc21)NCCO` (racemic): the IC50 (at Cytochrome P450 2C19; in [3]) was above 100 µM each time. In the data set listed under Canis familiaris, the result was inactive. For the same compound, in the data set on Rattus norvegicus [5], the Time is given as 167 min.

In the case of `CCN(CC)C(=O)C[S+]([O-])C1c2ccccc2-c2ccccc21` (racemic), the 50% inhibitory concentration (IC50) (against Cytochrome P450 2C19; in [3]) was above 100 µM in each case. Besides, in the data set listed under Canis familiaris, the outcome was inactive. Besides, the Time in the data set on Rattus norvegicus [5] is listed as 99 min.

Take `O=C(C[S+]([O-])C1c2ccccc2-c2ccccc21)N1CCOCC1` (racemic): the Time with Rattus norvegicus [15] turned out to be 158 min. At CYP2C19, this compound came in with an inhibition at 10 µM of 30%. Moreover, the IC50 in [3] was above 100 µM. Also, the outcome in the data set filed under Canis familiaris was inactive.

Regarding `O=C(C[S+]([O-])C1c2ccccc2-c2ccccc21)N1CCNCC1` (racemic), the half-inhibitory concentration (IC50) (against Cytochrome P450 2C19; in data set [3]) was above 100 µM each time. For the same compound, the Time in the data set with Rattus norvegicus [15] is recorded as 119 min. The outcome in the data set listed under Canis familiaris was inactive.

For `CC(=O)N1CCN(C(=O)C[S+]([O-])C2c3ccccc3-c3ccccc32)CC1` (racemic), the AUCt with Brain [16] was 295 ng·h/g; with Plasma [21], 7501 ng·h/g. The Cmax in data set [17] was determined as 6290 ng/g; in [19] it was 416 ng/g. Besides, the IC50 (against Cytochrome P450 2C19; in data set [3]) was above 100 µM throughout. Besides, the Time with Rattus norvegicus [15] stood at 146 min. Further, the Tmax in [18] and in data set [20] was 48 min throughout. In addition, the result in the data set filed under Canis familiaris was inactive.

For the compound `NC(=O)CNC(=O)C[S+]([O-])C1c2ccccc2-c2ccccc21` (racemic), the 50% inhibitory concentration (IC50) (at Cytochrome P450 2C19; in data set [3]) was above 100 µM each time. The outcome in the data set filed under Canis familiaris was inactive. Besides, the Time in the data set with Rattus norvegicus [5] worked out at 140 min.

As to `NC(=O)C[S+]([O-])C(c1ccccc1)c1ccccc1` (racemic) [MODAFINIL], the outcome in the data set filed under Canis familiaris was inactive. Also, the “inhibition (INH)” value against Cytochrome P450 2D6 and on Cytochrome P450 3A4 was “Not Active” in each case. In the data set on Plasma [22], this compound came in with a concentration above 30 µM. Besides, the Time in the data set on Rattus norvegicus [5] was 117 min.

(Values after ChEMBL document CHEMBL2029334 (Bioorg Med Chem Lett, 2012).)
